Assay results: ChEMBL document CHEMBL3124926, “Identification of highly efficacious glucocorticoid receptor agonists with a potential for reduced clinical bone side effects” (J Med Chem, 2014)

How the values were obtained:
[1] = biological target: T1, Glucocorticoid receptor (Homo sapiens) (UniProt P04150); experiment: Agonist activity at glucocorticoid receptor in human […] cells assessed as suppression of vitamin D-induced osteocalcin production at 2 uM after 48 hrs by Gla-type osteocalcin ELISA relative to dexomethasone; assay type: cell-based
T1 sequence (whole entry): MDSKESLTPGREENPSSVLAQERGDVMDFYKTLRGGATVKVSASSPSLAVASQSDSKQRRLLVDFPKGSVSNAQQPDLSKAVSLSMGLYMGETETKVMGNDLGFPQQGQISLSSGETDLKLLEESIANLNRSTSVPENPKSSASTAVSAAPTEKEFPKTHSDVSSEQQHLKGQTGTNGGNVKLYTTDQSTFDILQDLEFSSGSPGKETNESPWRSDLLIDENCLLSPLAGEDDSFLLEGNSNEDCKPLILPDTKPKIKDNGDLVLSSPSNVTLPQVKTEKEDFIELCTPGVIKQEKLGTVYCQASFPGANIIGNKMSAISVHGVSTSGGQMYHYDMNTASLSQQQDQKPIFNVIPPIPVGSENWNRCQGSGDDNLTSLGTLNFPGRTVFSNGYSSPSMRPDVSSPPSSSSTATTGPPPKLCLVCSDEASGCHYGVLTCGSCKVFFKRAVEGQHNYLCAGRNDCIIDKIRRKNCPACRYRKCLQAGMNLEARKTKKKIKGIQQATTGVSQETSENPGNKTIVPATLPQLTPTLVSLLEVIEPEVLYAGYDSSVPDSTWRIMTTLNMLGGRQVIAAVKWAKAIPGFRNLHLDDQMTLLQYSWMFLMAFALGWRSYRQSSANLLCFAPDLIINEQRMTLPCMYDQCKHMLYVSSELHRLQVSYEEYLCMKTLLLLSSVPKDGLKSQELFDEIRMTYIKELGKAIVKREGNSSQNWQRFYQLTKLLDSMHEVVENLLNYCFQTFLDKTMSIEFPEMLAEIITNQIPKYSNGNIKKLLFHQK
Summary of the method: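 MG-63 human osteosarcoma cells plated at 20000/well in DMEM/F-12 with 1% charcoal-filtered FBS and 10 μg/mL vitamin C. Medium refreshed next day, then vitamin D (10 nM final) added with compound (2 × 10−6 to 10−10 M), duplicates. Incubated 48 h at 37 °C; supernatant osteocalcin measured by Gla-type ELISA. Vitamin D-only wells = 100%. Max efficacy at 2 μM is relative to dexamethasone (100%).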

[2] = biological target: T1, Glucocorticoid receptor (Homo sapiens); experiment: Agonist activity at glucocorticoid receptor in human HeLa cells transfected with luciferase gene linked to MMTV promoter assessed as induction of luciferase transactivation activity at 2 uM after 6 hrs by luminescence assay; assay type: cell-based
Summary of the method: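 HeLa cells stably carrying an MMTV-luciferase construct, plated the day before at 25000/well in DMEM with 3% FBS. Medium replaced, then compound added (0.2% DMSO final); 1 μM dexamethasone wells = 100% induction, vehicle = background. Incubated 6 h at 37 °C, 5% CO2. Luminescence read after lysis; activation expressed as % of positive control. Top concentration 2 μM.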

[3] = biological target: T1, Glucocorticoid receptor (Homo sapiens); experiment: Transrepression activity at glucocorticoid receptor in human fibroblasts assessed as inhibition of IL-1-induced IL-6 production at 2 uM after 18 to 24 hrs relative to dexomethasone
Summary of the method: (§1)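 Human foreskin fibroblasts grown in Iscove's medium with 10% charcoal/dextran-treated FBS, plated at 20000/well two days before. Medium replaced, then compound (0.4% DMSO final) and recombinant human IL-1 (1 ng/mL final) added. 18–24 h at 37 °C; IL-6 in medium quantified by electrochemiluminescence, DELFIA or ELISA. IC50 by four-parameter fit of duplicate 11-point curves. Efficacy relative to dexamethasone (100%); top concentration 2 μM.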

Glucocorticoid receptor [4] = biological target: T2, Glucocorticoid receptor (Homo sapiens, UniProt P04150); experiment: Competitive binding affinity to glucocorticoid receptor (unknown origin) expressed in baculovirus-infected cell system after 1 hr by fluorescence polarization assay in presence of tetramethylrhodamine-labeled dexamethasone
T2 sequence (P04150 whole entry): T1 sequence (whole entry)
Summary of the method: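 Lysates of baculovirus-infected insect cells co-expressing receptor with HSP-70, HSP-90 and p23 (GR diluted 300-fold, MR 17-fold). Probe 5 nM tetramethylrhodamine-dexamethasone in TES/KCl/molybdate/EDTA/CHAPS/glycerol/DTT buffer, pH 7.4, 1% DMSO. 1 h at room temperature in the dark; fluorescence polarization read (ex 550/em 580 nm). Background set with 2 μM dexamethasone. IC50 from duplicate 11-point curves, four-parameter fit, mean of at least two determinations.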

Progesterone receptor = biological target: T3, Progesterone receptor (Homo sapiens, UniProt P06401); experiment: Competitive binding affinity to progesterone receptor (unknown origin) expressed in baculovirus-infected cell system after 1 hr by fluorescence polarization assay in presence of tetramethylrhodamine-labeled RU-486
T3 sequence (P06401 whole entry): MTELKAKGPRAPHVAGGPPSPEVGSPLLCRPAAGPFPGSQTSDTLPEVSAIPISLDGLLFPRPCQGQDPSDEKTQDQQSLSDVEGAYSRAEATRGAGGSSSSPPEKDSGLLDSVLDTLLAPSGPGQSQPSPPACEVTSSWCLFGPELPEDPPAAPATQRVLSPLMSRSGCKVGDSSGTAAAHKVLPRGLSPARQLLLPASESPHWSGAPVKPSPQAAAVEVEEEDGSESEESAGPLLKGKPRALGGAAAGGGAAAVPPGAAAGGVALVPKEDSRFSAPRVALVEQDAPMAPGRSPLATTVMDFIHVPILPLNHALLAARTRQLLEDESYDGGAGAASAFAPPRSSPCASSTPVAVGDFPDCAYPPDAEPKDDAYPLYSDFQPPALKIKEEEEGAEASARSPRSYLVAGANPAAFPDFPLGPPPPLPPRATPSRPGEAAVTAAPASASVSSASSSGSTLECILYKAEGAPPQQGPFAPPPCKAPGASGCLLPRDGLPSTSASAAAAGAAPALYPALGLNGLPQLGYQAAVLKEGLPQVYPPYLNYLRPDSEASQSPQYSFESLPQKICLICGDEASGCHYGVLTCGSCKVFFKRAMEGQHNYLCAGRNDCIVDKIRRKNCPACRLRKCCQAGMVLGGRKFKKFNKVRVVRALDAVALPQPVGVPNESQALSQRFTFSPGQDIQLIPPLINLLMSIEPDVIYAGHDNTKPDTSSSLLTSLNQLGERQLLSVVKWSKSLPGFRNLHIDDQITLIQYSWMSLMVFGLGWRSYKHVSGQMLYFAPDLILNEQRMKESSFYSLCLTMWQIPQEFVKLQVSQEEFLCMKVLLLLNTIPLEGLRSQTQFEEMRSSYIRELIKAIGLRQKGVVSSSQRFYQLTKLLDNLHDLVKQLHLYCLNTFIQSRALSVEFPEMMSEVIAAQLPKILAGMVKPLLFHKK
Summary of the method: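 PR from lysate of insect cells infected with receptor baculovirus alone, diluted 13-fold. Probe 5 nM tetramethylrhodamine-labeled RU-486 in pH 7.4 TES/KCl/molybdate buffer with 1% DMSO. 1 h at room temperature in the dark, then fluorescence polarization (ex 550/em 580 nm). Background set with 2 μM RU-486. IC50 from duplicate 11-point curves, four-parameter logistic fit, mean of at least two determinations.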

Glucocorticoid receptor [5] = biological target: T2, Glucocorticoid receptor; experiment: Transrepression activity at glucocorticoid receptor in human fibroblasts assessed as inhibition of IL-1-induced IL-6 production after 18 to 24 hrs; summary of the method: as §1

Row | Compound | Emax [1] | Emax [2] | Emax [3] | IC50 (Glucocorticoid receptor [4]) | IC50 (Progesterone receptor) | IC50 (Glucocorticoid receptor [5])
1 | Cc1ccc(F)cc1C(C)(C)CC(O)(Cc1cc2nc(-c3ccccc3)ncc2[nH]1)C(F)(F)F (racemic) | 72% | 36% | 93% | 5 nM | > 2000 nM | 8 nM
2 | Cc1ccc(F)cc1C(C)(C)CC(O)(Cc1cc2nc(-c3cccnc3)ncc2[nH]1)C(F)(F)F (racemic) | 74% | 32% | 92% | 5 nM | > 2000 nM | 12 nM
3 | CC(C)(CC(O)(Cc1cc2ncncc2[nH]1)C(F)(F)F)c1ccc(F)cc1O (racemic) | 28% | 22% | 86% | 5 nM | 880 nM | 9 nM
4 | CC(C)(CC(O)(Cc1cc2ncncc2[nH]1)C(F)(F)F)c1cc(Cl)cc2c1OCC2 (racemic) | 35% | 12% | 87% | 5 nM | 1700 nM | 13 nM
5 | Cc1ccc(F)cc1C(C)(C)CC(O)(Cc1cc2cc(-c3ccccc3)nnc2[nH]1)C(F)(F)F (racemic) | 73% | 75% | – | 13 nM | > 2000 nM | 6 nM

The remaining lines, values ahead:

Row | Emax [1] | Emax [2] | Emax [3] | IC50 (Glucocorticoid receptor [4]) | IC50 (Progesterone receptor) | IC50 (Glucocorticoid receptor [5]) | Compound
6 | 34% | 0% | 86% | 5 nM | > 2000 nM | 9 nM | Cc1ccc(F)cc1C(C)(C)C[C@@](O)(Cc1cc2nnccc2[nH]1)C(F)(F)F
7 | 32% | 0% | 72% | 4 nM | > 2000 nM | 13 nM | Cc1ccc(F)cc1C(C)(C)C[C@@](O)(Cc1cc2ncncc2[nH]1)C(F)(F)F
8 | 80% | 22% | 84% | 8 nM | > 2000 nM | 19 nM | Cc1ccc(F)cc1C(C)(C)CC(O)(Cc1cc2nc(N3CCS(=O)(=O)CC3)ncc2[nH]1)C(F)(F)F (racemic)
9 | 45% | 7% | 85% | 7 nM | > 2000 nM | 16 nM | Cc1ccc(F)cc1C(C)(C)CC(O)(Cc1cc2nnccc2[nH]1)C(F)(F)F (racemic)
10 | 32% | 0% | 74% | 8 nM | > 2000 nM | 19 nM | Cc1ccc(F)cc1C(C)(C)CC(O)(Cc1cc2ncncc2[nH]1)C(F)(F)F (racemic)
